Results from ChEMBL document CHEMBL4330057, “Second generation of diazachrysenes: Protection of Ebola virus infected mice and mechanism of action” (Eur J Med Chem, 2019).
The source made the active and inactive calls. No cut-off for these calls is given here.

Assays:
[1] = Toxicity in 6 hrs post fertilized zebrafish embryo assessed as teratogenic effect by measuring malformation of tail up to 50 uM up to 120 hrs post fertilization by inverted microscopic method; format: tissue-based, Danio rerio; conditions: in vivo
[2] = Toxicity in 6 hrs post fertilized zebrafish embryo assessed as teratogenic effect by measuring effect on heart beat frequency up to 50 uM up to 120 hrs post fertilization by inverted microscopic method; parameters: species or system Danio rerio; conditions: in vivo
[3] = Toxicity in 6 hrs post fertilized zebrafish embryo assessed as teratogenic effect by measuring growth retardation up to 50 uM up to 120 hrs post fertilization by inverted microscopic method; parameters: species or system Danio rerio; conditions: in vivo
Zaire ebolavirus = experiment: Antiviral activity against VSV pseudotyped Ebolavirus Mayinga expressing GFP infected in human HeLa cells assessed as inhibition of viral infection at 10 uM pre-incubated for 2 hrs followed by viral infection and measured after 8 hrs by cell mask deep red staining based assay; format: functional, organism-based; conditions: 1976
How it was run: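 HeLa cells pretreated 2 h with compound, then infected with rVSV-EBOV-GP-GFP (8 h) or VSV-GFP (6 h), and stained with Cell Mask Deep Red. Relative inhibition = 1 minus (% GFP-expressing cells normalised to mock). Mean ± SD of three replicates, representative of three independent experiments.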

[4] = Toxicity in 6 hrs post fertilized zebrafish embryo assessed as teratogenic effect by measuring malformation of eyes up to 50 uM up to 120 hrs post fertilization by inverted microscopic method; parameters: species or system Danio rerio; conditions: in vivo
Ebolavirus = experiment: Antiviral activity against Ebolavirus H. sapiens-wt/1995/Kikwit-9510621 infected in African green monkey Vero cells assessed as inhibition of viral infection pretreated for 2 hrs followed by viral infection and measured after 48 hrs by EboV GP immunostaining based high content imaging analysis; format: functional, organism-based; conditions: Orthoebolavirus, H. sapiens-wt/1995/Kikwit-9510621, Vero
[5] = Toxicity in 6 hrs post fertilized zebrafish embryo assessed as teratogenic effect by measuring effect on blood circulation up to 50 uM up to 120 hrs post fertilization by inverted microscopic method; parameters: species or system Danio rerio; conditions: in vivo
[6] = Hepatotoxicity in 6 hrs post fertilized transgenic l-fabp:EGFP zebrafish embryo assessed as change in liver area index up to 30 uM up to 120 hrs post fertilization by fluorescence assay; format: toxicity, Danio rerio; conditions: in vivo
How it was run: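 Tg(l-fabp:EGFP) zebrafish embryos exposed from 6 hpf. At 120 hpf, liver area index (liver area/lateral body area) and liver fluorescence assessed by in vivo imaging.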

[7] = target: Cathepsin B (Homo sapiens) (UniProt P07858); experiment: Inhibition of cathepsin B activity in human HeLa cells at 10 uM after 12 hrs by magic red substrate based fluorescence assay; format: cell-based
How it was run: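 HeLa cells were exposed to compound for 12 h, then given the Magic Red cathepsin B peptide reporter, washed, and imaged at Ex/Em 590/630. Total intensity and average area of red fluorescence were scored by high-content analysis. Eight wells per point, about 3000 cells/well, mean ± SD, three independent experiments.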

HeLa [8] = experiment: Induction of lysosomotropism in human HeLa cells infected with Ebolavirus assessed as increase in fluorescence intensity of acid compartments at 10 uM for 1 hr by Lysosensor DND189 staining based assay; format: functional, cell-based
How it was run: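 HeLa cells were pretreated 1 h with compound (Bafilomycin A1 at 0.01 μM as acidification control), then stained with LysoSensor DND 189 for 10 min and washed. Live imaging at Ex/Em 443/505 nm. Fluorescence intensity per area was quantified by image analysis. Eight wells per point, about 3000 cells/well, mean ± SD, three independent experiments.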

[9] = Toxicity in 6 hrs post fertilized zebrafish embryo assessed as teratogenic effect by measuring malformation of sacculi/otoliths up to 50 uM up to 120 hrs post fertilization by inverted microscopic method; parameters: species or system Danio rerio; conditions: in vivo
[10] = Toxicity in 6 hrs post fertilized zebrafish embryo assessed as teratogenic effect by measuring malformation of notochord up to 50 uM up to 120 hrs post fertilization by inverted microscopic method; format: tissue-based, Danio rerio; conditions: in vivo
[11] = Toxicity in 6 hrs post fertilized zebrafish embryo assessed as teratogenic effect by measuring pericardial edema up to 50 uM up to 120 hrs post fertilization by inverted microscopic method; parameters: species or system Danio rerio; conditions: in vivo
[12] = Myelotoxicity in 6 hrs post fertilized transgenic mpx:GFP zebrafish embryo assessed as reduction in neutrophil occurrence at >= 80 uM measured at 72 hrs hrs post fertilization by fluorescence assay; parameters: species or system Danio rerio
[13] = Toxicity in 6 hrs post fertilized zebrafish embryo assessed as teratogenic effect by measuring malformation of head up to 50 uM up to 120 hrs post fertilization by inverted microscopic method; format: tissue-based, Danio rerio; conditions: in vivo
[14] = Toxicity in 6 hrs post fertilized zebrafish embryo assessed as tail detachment up to 50 uM up to 120 hrs post fertilization by inverted microscopic method; parameters: species or system Danio rerio; conditions: in vivo
[15] = Toxicity in 6 hrs post fertilized zebrafish embryo assessed as teratogenic effect by measuring yolk edema up to 50 uM up to 120 hrs post fertilization by inverted microscopic method; parameters: species or system Danio rerio; conditions: in vivo
[16] = Toxicity in 6 hrs post fertilized zebrafish embryo assessed as teratogenic effect by measuring yolk absorption up to 50 uM up to 120 hrs post fertilization by inverted microscopic method; parameters: species or system Danio rerio; conditions: in vivo
[17] = Toxicity in 6 hrs post fertilized zebrafish embryo assessed as teratogenic effect by measuring scoliosis up to 50 uM up to 120 hrs post fertilization by inverted microscopic method; parameters: species or system Danio rerio; conditions: in vivo
[18] = Toxicity in 6 hrs post fertilized zebrafish embryo assessed as teratogenic effect by measuring liver morphology and color up to 50 uM up to 120 hrs post fertilization by inverted microscopic method; format: tissue-based, Danio rerio; conditions: in vivo
HeLa [19] = experiment: Induction of lysosomotropism in human HeLa cells infected with Ebolavirus assessed as increase in lysosome concentration in juxtanuclear region at 10 uM for 2 hrs by acridine orange staining based assay; format: functional, cell-based
How it was run: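 HeLa cells were pretreated with compound for 2 h, then given acridine orange for 30 min and washed. Red AO fluorescence in acidic compartments was imaged, and total intensity and average area were scored by high-content imaging. Eight wells per point, about 3000 cells/well, mean ± SD, representative of three independent experiments.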

[20] = Hepatotoxicity in 72 hrs post fertilized transgenic l-fabp:EGFP zebrafish embryo assessed as change in liver fluorescence up to 80 uM up to 120 hrs post fertilization by fluorescence assay; format: toxicity, Danio rerio; conditions: in vivo
How it was run: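 Transgenic Tg(l-fabp:EGFP) zebrafish with fluorescent liver, exposed to compound added at 72 hpf. Liver imaged in vivo at 120 hpf. Read-outs were liver fluorescence and liver area index (liver area divided by lateral body area).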

HeLa [21] = experiment: Inhibition of lysosome fusion with autophagosome in human HeLa cells harboring GFP-LC3 assessed as increase in GFP-LC3-2 clustering at <50 uM after 6 hrs by Western blot analysis; format: functional, subcellular
How it was run: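 HeLa cells were exposed to compound for 6 h, then lysed and analysed by Western blot.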

Structure (SMILES): CCN(CC)CCCC(C)Nc1ccnc2cc(Cl)ccc12 (stereo not drawn) [CHLOROQUINE]
- Activity [1]: Non-Toxic
- Activity [2]: Non-Toxic
- Activity [3]: Non-Toxic
- Activity (Zaire ebolavirus): Active
- Activity [4]: Non-Toxic
- EC50 (Ebolavirus): 16 µM
- Activity [5]: Non-Toxic
- Activity [6]: Toxic
- inhibition [7]: inactive
- Activity (HeLa [8]): inactive
- Activity [9]: Non-Toxic
- Activity [10]: Non-Toxic
- Activity [11]: Non-Toxic
- Activity [12]: Toxic
- Activity [13]: Non-Toxic
- Activity [14]: Non-Toxic
- Activity [15]: Non-Toxic
- Activity [16]: Non-Toxic
- Activity [17]: Non-Toxic
- Activity [18]: Non-Toxic
- Activity (HeLa [19]): Active
- Activity [20]: Toxic
- inhibition (HeLa [21]): inactive
